# Source: ChEMBL document CHEMBL4842319, “Synthesis of alkynylated 1,2,4-oxadiazole/1,2,3-1H-triazole glycoconjugates: Discovering new compounds for use in chemotherapy against lung carcinoma and Mycobacterium tuberculosis” (Eur J Med Chem, 2021)
# How the values were obtained:
# [1] = Cytotoxicity against mouse RAW264.7 cells assessed as reduction in cell viability incubated for 48 hrs by MTT assay; assay type: cell-based
# In short: (§1)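 RAW 264.7 macrophages and HepG2 cells were cultured in DMEM at 37 °C, 5% CO2. For the assay, 10⁵ cells/well were preincubated for 24 h, then exposed to compounds at […] for 48 h, in duplicate. MTT (5 mg/mL in PBS) was added for 2 h and absorbance read at 570 nm. Untreated wells served as the negative control. CC50 obtained by regression analysis.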
# [2] = Selectivity index, ratio of CC50 for human HepG2 cells to MIC for antimycobacterial activity against Mycobacterium tuberculosis H37Rv ATCC 27294; assay type: toxicity; settings: read-out: Selectivity Index
# [3] = Cytotoxicity against human HepG2 cells assessed as reduction in cell viability incubated for 48 hrs by MTT assay; assay type: cell-based; in short: as §1
# [4] = Selectivity index, ratio of CC50 for mouse RAW264.7 cells to MIC for antimycobacterial activity against Mycobacterium tuberculosis H37Rv ATCC 27294; assay type: toxicity; settings: read-out: Selectivity Index
# [5] = system: Mycobacterium tuberculosis; test: Antimycobacterial activity against Mycobacterium tuberculosis H37Rv ATCC 27294 assessed as inhibition of bacterial growth incubated for 9 days by resazurin microtiter assay; assay type: functional; settings: H37Rv ATCC 27294, 216 h, time 9 day
# In short: (§2)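 REMA broth microdilution in 7H9-S medium, run in duplicate. Test compounds were serially two-fold diluted on the plate from 64 to 0.5 µg/mL. Inoculum taken from fresh Löwenstein-Jensen culture, adjusted to McFarland no. 1 and diluted 1:20. Plates were sealed and incubated at 37 °C in normal atmosphere for 9 days, then resazurin was added. Rifampicin and ethambutol served as standards. MIC reported in µg/mL.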
# [6] = system: Mycobacterium tuberculosis; test: Antimycobacterial activity against Mycobacterium tuberculosis H37Ra ATCC 25177 assessed as inhibition of bacterial growth incubated for 9 days by resazurin microtiter assay; assay type: functional; settings: H37Ra ATCC 25177, 216 h, time 9 day; in short: as §2
# [7] = Cytotoxicity against human AGP01 cells assessed as inhibition of cell proliferation at 25 uM incubated for 72 hrs by MTT assay relative to control; assay type: functional; parameters: scale not given: the % may be the effect or the level left
# In short: (§3)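 Tumor lines from NCI. PC-3, HCT-116 and NCIH-460 were grown in RPMI 1640; SKMEL-103 and AGP-01 in DMEM; all with 10% FBS at 37 °C, 5% CO2. Seeding was 0.3×10⁶ cells/mL for SKMEL-103 and AGP-01, 0.1×10⁶ for PC-3 and NCIH-460, and 0.7×10⁵ for HCT-116. Cells were exposed to compound at 25 µM for 72 h. Cells were centrifuged, 1% MTT added for 3 h, formazan dissolved in DMSO and read at 570 nm.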
# SK-MEL-103 = test: Cytotoxicity against human SK-MEL-103 cells assessed as inhibition of cell proliferation at 25 uM incubated for 72 hrs by MTT assay relative to control; assay type: functional; parameters: scale not given: the % may be the effect or the level left; in short: as §3
# PC-3 = test: Cytotoxicity against human PC-3 cells assessed as inhibition of cell proliferation at 25 uM incubated for 72 hrs by MTT assay relative to control; assay type: functional; parameters: scale not given: the % may be the effect or the level left; in short: as §3
# NCI-H460 = test: Cytotoxicity against human NCI-H460 cells assessed as inhibition of cell proliferation at 25 uM incubated for 72 hrs by MTT assay relative to control; assay type: functional; parameters: scale not given: the % may be the effect or the level left; in short: as §3
# HCT-116 = test: Cytotoxicity against human HCT-116 cells assessed as inhibition of cell proliferation at 25 uM incubated for 72 hrs by MTT assay relative to control; assay type: functional; parameters: scale not given: the % may be the effect or the level left; in short: as §3
Compound,CC50 at 48 h [1],selectivity ratio [2],CC50 at 48 h [3],selectivity ratio [4],MIC [5],MIC [6],Activity [7],Activity (SK-MEL-103),Activity (PC-3),Activity (NCI-H460),Activity (HCT-116)
C#CCN(c1nc(-c2ccc(Cl)cc2)no1)C1CCCCC1,15.1 µg/mL,2.58,41.3 µg/mL,0.95,16 µg/mL,32 µg/mL,,,,,
C#CCN(c1nc(-c2ccc(C#C)cc2)no1)C1CCCCC1,13.1 µg/mL,< 0.43,27.9 µg/mL,< 0.2,≥ 64 µg/mL,,,,,,
C#CCOc1ccc(-c2noc(N(CC#C)C3CCCCC3)n2)cc1,101 µg/mL,> 3.12,> 200 µg/mL,1.57,64 µg/mL,≥ 64 µg/mL,,,,,
CCCCCCCCCCc1cn(C[C@@H](CO[C@@H]2C=C[C@H](OC(C)=O)[C@@H](COC(C)=O)O2)OC(C)=O)nn1,30.4 µg/mL,0.92,59 µg/mL,0.47,64 µg/mL,64 µg/mL,,,,,
CC[C@@H](CO)NCCN[C@@H](CC)CO [ETHAMBUTOL],≥ 400 µg/mL,,> 400 µg/mL,,1 µg/mL,1 µg/mL,,,,,
C#CCN(c1nc(-c2ccc(Br)cc2)no1)C1CCCCC1,15.7 µg/mL,3.18,102 µg/mL,0.48,32 µg/mL,32 µg/mL,,,,,
C#CCN(c1nc(-c2ccccc2)no1)C1CCCCC1,32.1 µg/mL,< 1.69,109 µg/mL,< 0.5,≥ 64 µg/mL,≥ 64 µg/mL,47%,28.6%,23.7%,22.6%,
CC(=O)OC[C@H]1O[C@H](OC[C@@H](Cn2cc(CN(c3nc(-c4ccc(-c5cn(C[C@H](CO[C@@H]6C=C[C@H](OC(C)=O)[C@@H](COC(C)=O)O6)OC(C)=O)nn5)cc4)no3)C3CCCCC3)nn2)OC(C)=O)C=C[C@@H]1OC(C)=O,117 µg/mL,< 0.18,11.8 µg/mL,< 1.82,≥ 64 µg/mL,≥ 64 µg/mL,,,,,
C#CCN(c1nc(-c2ccc([N+](=O)[O-])cc2)no1)C1CCCCC1,26.7 µg/mL,< 0.68,43.7 µg/mL,< 0.41,≥ 64 µg/mL,≥ 64 µg/mL,52.5%,18.5%,53.7%,,37.2%
CC(=O)OC[C@H]1O[C@H](OC[C@@H](Cn2cc(CN(c3nc(-c4ccc(Br)cc4)no3)C3CCCCC3)nn2)OC(C)=O)C=C[C@@H]1OC(C)=O,39.1 µg/mL,5.95,47.6 µg/mL,4.89,8 µg/mL,4 µg/mL,,,,,
O=[N+]([O-])c1cccc(-c2noc(NC3CCCCC3)n2)c1,,,,,,,11.6%,32%,9.9%,,14.1%
CC(=O)OC[C@H]1O[C@H](OC[C@@H](Cn2cc(CN(c3nc(-c4cccc(C)c4)no3)C3CCCCC3)nn2)OC(C)=O)C=C[C@@H]1OC(C)=O,46.4 µg/mL,< 0.61,39.2 µg/mL,< 0.72,≥ 64 µg/mL,≥ 64 µg/mL,38.9%,69%,9.2%,26.1%,69.5%
C#CCN(c1nc(-c2cccc(C)c2)no1)C1CCCCC1,25.9 µg/mL,1.38,44.4 µg/mL,0.8,32 µg/mL,≥ 64 µg/mL,94.5%,87.7%,29.4%,40.2%,86.5%
CC(=O)OC[C@H]1O[C@H](OC[C@@H](Cn2cc(CN(c3nc(-c4cccc([N+](=O)[O-])c4)no3)C3CCCCC3)nn2)OC(C)=O)C=C[C@@H]1OC(C)=O,100 µg/mL,,> 200 µg/mL,< 1.56,≥ 64 µg/mL,≥ 64 µg/mL,44.7%,42.2%,38.4%,,27.7%
CC(=O)OC[C@H]1O[C@H](OC[C@@H](Cn2cc(CN(c3nc(-c4ccc([N+](=O)[O-])cc4)no3)C3CCCCC3)nn2)OC(C)=O)C=C[C@@H]1OC(C)=O,,,> 200 µg/mL,1.25,≥ 64 µg/mL,≥ 64 µg/mL,47.6%,30.6%,28.8%,36.3%,39.1%
C#CCN(c1nc(-c2ccc(C(F)(F)F)cc2)no1)C1CCCCC1,38.3 µg/mL,1.93,61.9 µg/mL,1.2,32 µg/mL,64 µg/mL,,,,,
C#CCN(c1nc(-c2cccc(Br)c2)no1)C1CCCCC1,31.8 µg/mL,1.67,53.5 µg/mL,0.9,32 µg/mL,≥ 64 µg/mL,69.1%,39.4%,58.6%,17.9%,65.6%
CC(=O)OC[C@H]1O[C@H](OC[C@H](Cn2cc(COc3ccc(-c4noc(NC5CCCCC5)n4)cc3)nn2)OC(C)=O)C=C[C@@H]1OC(C)=O,33.3 µg/mL,6.21,99.5 µg/mL,2.08,16 µg/mL,16 µg/mL,,,,,
CC(=O)OC[C@H]1O[C@H](OC[C@@H](Cn2cc(CN(c3nc(-c4cccc(Br)c4)no3)C3CCCCC3)nn2)OC(C)=O)C=C[C@@H]1OC(C)=O,,,,,,,59.9%,52.3%,45.5%,27.1%,
CC(=O)OC[C@H]1O[C@H](OC[C@@H](Cn2cc(COc3ccc(-c4noc(N(Cc5cn(C[C@H](CO[C@@H]6C=C[C@H](OC(C)=O)[C@@H](COC(C)=O)O6)OC(C)=O)nn5)C5CCCCC5)n4)cc3)nn2)OC(C)=O)C=C[C@@H]1OC(C)=O,> 200 µg/mL,< 0.73,47 µg/mL,,≥ 64 µg/mL,≥ 64 µg/mL,,,,,
O=[N+]([O-])c1ccc(-c2noc(NC3CCCCC3)n2)cc1,,,,,,,53.2%,50.7%,20.3%,10.4%,
CO[C@H]1/C=C/O[C@@]2(C)Oc3c(C)c(O)c4c(O)c(c(/C=N/N5CCN(C)CC5)c(O)c4c3C2=O)NC(=O)/C(C)=C\C=C\[C@H](C)[C@H](O)[C@@H](C)[C@@H](O)[C@@H](C)[C@H](OC(C)=O)[C@@H]1C [RIFAMPIN],80.4 µg/mL,1410,176 µg/mL,643,0.125 µg/mL,0.062 µg/mL,,,,,
C#CCN(c1nc(-c2ccc(C)cc2)no1)C1CCCCC1,17.6 µg/mL,< 1.43,91.9 µg/mL,< 0.27,≥ 64 µg/mL,64 µg/mL,,,,,
CC(=O)OC[C@H]1O[C@H](OC[C@H](Cn2cc(COc3ccc(-c4noc(C)n4)cc3)nn2)OC(C)=O)C=C[C@@H]1OC(C)=O,112 µg/mL,< 0.58,37.7 µg/mL,< 1.74,≥ 64 µg/mL,≥ 64 µg/mL,,,,,
CC(=O)OC[C@H]1O[C@H](OC[C@@H](CN=[N+]=[N-])OC(C)=O)C=C[C@@H]1OC(C)=O,106 µg/mL,,> 200 µg/mL,< 1.66,≥ 64 µg/mL,≥ 64 µg/mL,,,,,
CC(=O)OC[C@H]1O[C@H](OC[C@H](Cn2cc(-c3ccc(-c4noc(NC5CCCCC5)n4)cc3)nn2)OC(C)=O)C=C[C@@H]1OC(C)=O,16.3 µg/mL,< 1.24,79.8 µg/mL,< 0.25,≥ 64 µg/mL,≥ 64 µg/mL,,,,,
CC(=O)OC[C@H]1O[C@H](OC[C@@H](Cn2cc(CN(c3nc(-c4ccc(Cl)cc4)no3)C3CCCCC3)nn2)OC(C)=O)C=C[C@@H]1OC(C)=O,35.5 µg/mL,0.73,46.9 µg/mL,0.55,64 µg/mL,64 µg/mL,,,,,
